The record followed here is ChEMBL document CHEMBL5113552, “(-)-Epigallocatechin Gallate is a Noncompetitive Inhibitor of NAD Kinase” (ACS Med Chem Lett, 2022).

The target in experiment [1] is T1, NAD kinase (Homo sapiens, UniProt O95544).
T1 sequence (O95544 whole entry): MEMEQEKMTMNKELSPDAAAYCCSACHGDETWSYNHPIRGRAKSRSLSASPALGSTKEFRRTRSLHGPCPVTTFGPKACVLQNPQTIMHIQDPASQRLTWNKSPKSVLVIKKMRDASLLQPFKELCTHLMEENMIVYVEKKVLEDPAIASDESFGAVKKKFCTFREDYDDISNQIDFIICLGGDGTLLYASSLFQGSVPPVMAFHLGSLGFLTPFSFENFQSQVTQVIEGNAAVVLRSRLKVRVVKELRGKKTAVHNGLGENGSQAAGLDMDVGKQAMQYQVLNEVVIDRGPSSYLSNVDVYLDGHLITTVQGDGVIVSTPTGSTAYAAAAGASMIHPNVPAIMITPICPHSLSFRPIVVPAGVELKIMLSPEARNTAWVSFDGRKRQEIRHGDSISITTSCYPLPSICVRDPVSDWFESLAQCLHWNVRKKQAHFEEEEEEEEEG
Put plainly: Inhibition of human NADK by HPLC analysis.

The target in experiment [2] is T1, NAD kinase. The experiment can be described thus: Inhibition of NADK (unknown origin) by HPLC analysis.
Experiment [3] can be described thus: Cytotoxicity against human C85 cells assessed as inhibition of cell growth. The class given is functional, cell-based. The conditions noted are these: CCCL-1.
Experiment [4] relates to CCRF-CEM. Put plainly: Cytotoxicity against human CCRF-CEM cells assessed as inhibition of cell growth. The class given is functional, cell-based.
Experiment [5] has as its system MOLT-4. Put plainly: Cytotoxicity against human MOLT-4 cells assessed as inhibition of cell growth. In kind it is functional, cell-based.
The subject of experiment [6] is RL. Put plainly: Cytotoxicity against human RL cells assessed as inhibition of cell growth. In kind it is functional, cell-based.
In experiment [7] the target is T1, NAD kinase. The experiment can be described thus: Non-competitive inhibition of N-terminal full length NADK (unknown origin) expressed in Escherichia coli BL21(DE3) cells by enzymatic activity assay.
The subject of experiment [8] is NCI-H358. Put plainly: Cytotoxicity against human H358 cells harboring KRAS G12C mutant assessed as inhibition of cell growth at 30 uM. The class given is functional. In short, it runs like this:
(§1)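 Lung cancer cell lines (PC-9 KRAS WT, A549 KRAS G12S, H358 and H23 KRAS G12C) exposed to a range of concentrations. Growth curves were built by following cell number over days (day 4 is cited) against a DMSO control. n = 3 replicates; significance was judged at P < 0.05, 0.01 and 0.001.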

The subject of experiment [9] is A549. Put plainly: Cytotoxicity against human A549 cells harboring KRAS […] mutant assessed as inhibition of cell growth at 30 uM. In kind it is functional, cell-based.
Experiment [10] addresses T1, NAD kinase. The experiment can be described thus: Inhibition of NADK delta 95 kinase domain (unknown origin) at 80 uM measured after 30 mins by […].
Experiment [11] has as its target T2, NAD kinase (Homo sapiens) (UniProt O95544).
T2 sequence (whole entry): T1 sequence (O95544 whole entry)
The experiment can be described thus: Binding affinity to human NADK (410 to 418 residues) assessed as decrease in deuterium incorporation at 80 uM measured after 30 mins by HDX-MS analysis. Details: scale not given: the % may be the effect or the level left.

The target of experiment [12] is T1, NAD kinase. Put plainly: Binding affinity to N-terminal full length NADK (unknown origin) expressed in Escherichia coli BL21(DE3) cells assessed as dissociation constant by surface plasmon resonance assay. In general terms: SPR reads the build-up and loss of mass on a sensor chip optically.
Experiment [13] relates to A549. The experiment can be described thus: Cytotoxicity against human A549 cells harboring KRAS G12S mutant assessed as inhibition of cell growth at 50 uM.
Experiment [14] concerns PC-9. Put plainly: Cytotoxicity against human PC-9 cells harboring wild type KRAS assessed as inhibition of cell growth at 60 uM measured on day 4. The class given is functional, cell-based. The method, boiled down: as §1
Experiment [15] concerns the target T2, NAD kinase (Homo sapiens). Put plainly: Binding affinity to human NADK (345 to 365 residues) assessed as decrease in deuterium incorporation at 80 uM measured after 30 mins by HDX-MS analysis. Details: scale not given: the % may be the effect or the level left.
The target of experiment [16] is T2, NAD kinase (Homo sapiens). The experiment can be described thus: Binding affinity to human NADK (155 to 164 residues) assessed as decrease in deuterium incorporation at 80 uM measured after 30 mins by HDX-MS analysis. Details: scale not given: the % may be the effect or the level left.
Experiment [17] deals with NCI-H23. Put plainly: Cytotoxicity against human H23 cells harboring KRAS G12C mutant assessed as inhibition of cell growth at 30 uM. The class given is functional. In short, it runs like this: as §1

What is called Ki is the dissociation constant of the complex between target and ligand, obtained from inhibition or displacement. Usually IC50 stands for the point on the concentration scale where inhibition reaches its midpoint. What is called inhibition is the relative decrease from the control value, in per cent. The Kd is a measure of binding affinity in units of concentration.

Activity calls are given as the source filed them. No cut-off for these calls is given here.

In turn, `Nc1ncnc2c1nc(Br)n2[C@@H]1O[C@H](CSSC[C@H]2O[C@@H](n3c(Br)nc4c(N)ncnc43)[C@H](O)[C@@H]2O)[C@@H](O)[C@H]1O` came in with a Ki in experiment [1] of 6 µM.
Take `Oc1cc(O)c2c(c1)O[C@@H](c1cc(O)c(O)c(O)c1)[C@H](O)C2` [(-)-GALLOCATECHIN]: the IC50 in [2] was more than 100 µM.
For the compound `Nc1ncnc2c1ncn2[C@@H]1O[C@H](CSSC[C@H]2O[C@@H](n3c(Br)nc4c(N)ncnc43)[C@H](O)[C@@H]2O)[C@@H](O)[C@H]1O`, the affinity in experiment [1] corresponds to a Ki of 6 µM.
Still for that read-out and setting: the figure for `Nc1ncnc2c1ncn2[C@@H]1O[C@H](CSSC[C@H]2O[C@@H](n3cnc4c(N)ncnc43)[C@H](O)[C@@H]2O)[C@@H](O)[C@H]1O` is 45 µM.
Take `NC(=S)c1cccnc1`: the IC50 in experiment [3], in [4], in [5] and in experiment [6] was 10 µM throughout.
For `O=C(O[C@@H]1Cc2c(O)cc(O)cc2O[C@@H]1c1cc(O)c(O)c(O)c1)c1cc(O)c(O)c(O)c1` [EPIGALOCATECHIN GALLATE], the Ki in experiment [7] turned out to be 3.28 µM. Also, the inhibition at 30 µM in experiment [8] and in experiment [17] was 100% throughout. Besides, the outcome in experiment [9] and in [14] was Active. Also, the midpoint of inhibition in experiment [10], the IC50, lay at 0.96 µM. The Activity in experiment [11] was determined as 21.8%; in [15] it was 21.1%; in experiment [16] it was 12.9%. Further, the Kd in experiment [12] came to 1.78 µM. Further, the inhibition at 50 µM in experiment [13] is 100%.
As for `Oc1cc(O)c2c(c1)O[C@H](c1cc(O)c(O)c(O)c1)[C@H](O)C2` [EPIGALLOCATECHIN], the IC50 in experiment [2] is more than 100 µM.
